In article PMC3947091 (Molecular imaging and biology : MIB : the official …, 2014):
* marks the point of attachment. DOTA = O=C(O)CN1CCN(CC(=O)O)CCN(CC(=O)*)CCN(CC(=O)O)CC1; Cy5.5 = Cy5.5 near-infrared fluorescence dye

Legend:
glioblastomas = conditions: 90 of 139 patients; white light comparison 47 (36 %) of 131 patients; cited from earlier work
U251-Luc tumors [1] = assay: NIR optical imaging, orthotopic U251-Luc tumors; format: in vivo, nude mice; conditions: 24 h after tail vein injection, 10 μg
Method in brief: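 Orthotopic xenograft made with 3×10⁶ U251-Luc cells stereotaxically implanted in male nude mice (8–10 weeks; 3 mm deep, 1 mm right, 2.5 mm behind bregma). Bioluminescence check on day 10. Tail-vein injection of 10 μg Cy5.5-labeled probe (n=12). NIR imaging at 1, 4 and 24 h (ex 675 nm/30 nm bandwidth, em 695–770 nm); tissues analyzed ex vivo at 24 h. Manual ROI, photons/s/cm².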

U87-Luc tumors [2] = format: in vivo, nude mice; conditions: 10 μg
Method in brief: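 Male nude mice (8–10 weeks) had 1×10⁶ U87-Luc cells implanted stereotaxically (3 mm deep, 1 mm right, 2.5 mm behind bregma). Tumor take was checked by bioluminescence on day 10 (iv d-luciferin 4 mg/kg). Cy5.5-labeled test probe or scrambled control, 10 μg, given by tail vein. NIR imaging at 1, 4 and 24 h (ex 675 nm, em 695–770 nm). Mice killed at each time point (n=4); organs weighed and imaged ex vivo. Manual ROI, photons/s/cm².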

[3] = test system: U87-Luc tumors (EphB4, CD31 staining); assay: Fluorescence microscopy of excised brain sections, U87-Luc tumors; format: in vivo, nude mice; conditions: EphB4 expression only in tumor microvessels
Method in brief: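 Brains with implanted tumor excised from probe-injected nude mice after μPET/CT, snap-frozen, cut at 4 μm. Sections fixed in 4% paraformaldehyde 20 min RT, blocked in 10% goat serum 30 min, and incubated overnight at 4 °C with rabbit anti-human EphB4 (1:100) and rat anti-mouse CD31 (1:50). Alexa 488/594 secondaries (1:500), DAPI counterstain, fluorescence microscopy.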

U87-Luc tumors [4] = assay: μPET/CT imaging, orthotopic U87-Luc tumors; format: in vivo, nude mice; conditions: 1 and 24 h after tail vein injection, 7.4 MBq
Method in brief: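 Orthotopic U87-Luc nude mice (n=4; 1×10⁶ cells implanted stereotaxically) received ⁶⁴Cu-labeled probe, 7.4 MBq (200 μCi, 0.5–1.0 μg), by tail vein. μPET/CT imaging at 1 and 24 h. Mean activities computed within ROIs drawn on tumor and normal brain, with a 1%-injected-dose standard placed beside the animal.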

U251-Luc tumors [5] = assay: μPET/CT imaging with blocking experiment, orthotopic U251-Luc tumors; format: in vivo, nude mice
Method in brief: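 In orthotopic U251-Luc nude mice (n=3), ⁶⁴Cu-labeled probe (7.4 MBq, 0.5–1.0 μg) was given by tail vein, alone or with 50 μg/mouse of unlabeled probe for blocking. μPET/CT at 1 and 24 h. ROIs drawn on tumor, normal brain and a standard holding 1% of the injected dose. Tumor/normal-brain voxel intensity ratio taken from 3D ROIs, reported with SD; Student t test.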

In the case of `NCC(=O)CCC(=O)O` [5-aminolevulinic acid], the “Patients with completely resected glioblastoma” value (glioblastomas) is listed as 65%.
With “Cy5.5-TNYL-RAWK-DOTA: TNYL-RAW with Cy5.5 at the N-terminus and DOTA at the C-terminus ({Cy5.5}-TNYLFSPNGPIARAWK(DOTA)-NH2)” the “Cy5.5 NIR fluorescence visualization of tumor in mouse brain” value (U251-Luc tumors [1]) was “clearly visualized”, the “Brain tumor uptake clearly shown in NIR fluorescence imaging” value (U87-Luc tumors [2]; U87-Luc tumors, 1, 4 and 24 h after intravenous injection) was “clearly shown” and the “Cy5.5 NIR fluorescence visualization of tumor in mouse brain” value (U87-Luc tumors [2]; U87-Luc, 24 h after tail vein injection) was “clearly visualized”.
With “Cy5.5-TNYL-RAWK-^64Cu-DOTA: ^64Cu-labeled Cy5.5-TNYL-RAWK-DOTA, dual-labeled PET/optical probe ({Cy5.5}-TNYLFSPNGPIARAWK(DOTA)-NH2; also: DOTA holds 64Cu)” the “Binding site in tumor sections (Cy5.5 signal colocalization)” value [3] was “bound only to the tumor microvessels”, the “μPET/CT visualization of tumors” value (U87-Luc tumors [4]) was “clearly visualized” and the “μPET/CT visualization of tumors, with cold peptide” value (U251-Luc tumors [5]; 1 and 24 h, coinjected cold Cy5.5-TNYL-RAWK-DOTA 50 μg/mouse) was “barely discernible”. For the same molecule, the “μPET/CT visualization of tumors, absence of cold peptide” value (U251-Luc tumors [5]; 1 and 24 h after radiotracer injection, 7.4 MBq) was “clearly visualized”.
